Experimental data taken from ChEMBL document CHEMBL1141286, “Benzochromenones from the marine crinoid Comantheria rotula inhibit hypoxia-inducible factor-1 (HIF-1) in cell-based reporter assays and differentially suppress the growth of certain tumor cell lines” (J Nat Prod, 2007).

Columns and labels:
UACC-257 = test: Growth inhibition of human UACC257 cells; format: functional
UACC-62 = test: Growth inhibition of human UACC62 cells; format: functional
SK-OV-3 = test: Growth inhibition of human SK-OV3 cells; format: functional
IGROV-1 = test: Growth inhibition of human IGROV1 cells; format: functional
786-0 = test: Growth inhibition of human 786-0 cells; format: functional
A498 = test: Growth inhibition of human A498 cells; format: functional
ACHN = test: Growth inhibition of human ACHN cells; format: functional
CAKI-1 = test: Growth inhibition of human CAKI1 cells; format: functional
SN12C = test: Growth inhibition of human SN12C cells; format: functional
UO-31 = test: Growth inhibition of human UO31 cells; format: functional
PC-3 = test: Growth inhibition of human PC3 cells; format: functional
MCF7 = test: Growth inhibition of human MCF7 cells; format: functional
NCI/ADR-RES = test: Growth inhibition of human NCI/ADR-RES cells; format: functional
Hs-578T = test: Growth inhibition of human HS578T cells; format: functional
MDA-MB-435 = test: Growth inhibition of human MDA-MB-435 cells; format: functional
BT-549 = test: Growth inhibition of human BT549 cells; format: functional
T47D = test: Growth inhibition of human T47D cells; format: functional
HL-60 = test: Growth inhibition of human HL60 cells; format: functional
[1] = target: Hypoxia inducible factors; HIF-1-alpha, HIF-2-alpha (Homo sapiens, UniProt Q16665+Q99814); test: Inhibition of HIF1 activation in human T47D cells by TK-luciferase assay; format: cell-based
How it was run: (§1)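 HIF-1 reporter (pHRE-TK-Luc) assays in transfected PC-3 or T47D cells; HIF-1 induced by hypoxia or by the hypoxia mimetic 1,10-phenanthroline (10 μM); compounds at half-log concentrations; luciferase activity measured; IC50 from experiments in triplicate.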

[2] = Inhibition of 1,10-phenanthroline-induced HIF1 activation in PC3 cells by TK-luciferase assay; format: cell-based; conditions: Homo sapiens, PC-3; how it was run: as §1
[3] = read-out: Log LC50 (the source's name) (converted)

Question: Which LC50 (UACC-257) does the source give for CCCc1cc(=O)c2c(OC)c3c(OC)cc(O)c(Oc4c(O)cc(OC)c5c(OC)c6c(=O)cc(CCC)oc6cc45)c3cc2o1 here?
Answer: Its LC50 is 40.7 µM.

Question: And the TGI (UACC-257; read-out: Log TGI (converted))?
Answer: Its TGI is 13.8 µM.

Question: What about the GI50 (UACC-62) of the same compound?
Answer: Its GI50 is 4.9 µM.

Question: What about the LC50 (lethal concentration, 50% cell kill) (UACC-62) of the same compound?
Answer: Its LC50 (lethal concentration, 50% cell kill) is 41.7 µM.

Question: What about the TGI (UACC-62; read-out: Log TGI (converted)) of the same compound?
Answer: Its TGI is 17 µM.

Question: What about the GI50 (SK-OV-3) of the same compound?
Answer: Its GI50 is 15.1 µM.

Question: What about the LC50 (SK-OV-3) of the same compound?
Answer: Its LC50 is 53.7 µM.

Question: What about the TGI (SK-OV-3; read-out: Log TGI (converted)) of the same compound?
Answer: Its TGI is 28.2 µM.

Question: What about the GI50 (IGROV-1) of the same compound?
Answer: The GI50 was 10.2 µM.

Question: And the CC50 (IGROV-1; [3])?
Answer: Its CC50 is 57.5 µM.

Question: What about the TGI (IGROV-1; read-out: Log TGI (converted)) of the same compound?
Answer: The TGI was 24 µM.

Question: And the GI50 (786-0)?
Answer: Its GI50 is 9.33 µM.

Question: And the LC50 (786-0)?
Answer: Its LC50 is 49 µM.

Question: What about the TGI (786-0; read-out: Log TGI (converted)) of the same compound?
Answer: The TGI was 21.9 µM.

Question: What about the GI50 (A498) of the same compound?
Answer: Its GI50 is 18.2 µM.

Question: And the LC50 (A498)?
Answer: The LC50 was 60.3 µM.

Question: And the TGI (A498; read-out: Log TGI (converted))?
Answer: The TGI was 33.1 µM.

Question: And the GI50 (ACHN)?
Answer: The GI50 was 7.08 µM.

Question: What about the CC50 (ACHN; [3]) of the same compound?
Answer: Its CC50 is 45.7 µM.

Question: What about the TGI (ACHN; read-out: Log TGI (converted)) of the same compound?
Answer: The TGI was 20 µM.

Question: What about the GI50 (CAKI-1) of the same compound?
Answer: The GI50 was 11 µM.

Question: What about the LC50 (CAKI-1) of the same compound?
Answer: The LC50 was 47.9 µM.

Question: And the TGI (CAKI-1; read-out: Log TGI (converted))?
Answer: The TGI was 22.9 µM.

Question: And the GI50 (SN12C)?
Answer: The GI50 was 2.09 µM.

Question: What about the LC50 (SN12C) of the same compound?
Answer: The LC50 was 14.1 µM.

Question: What about the TGI (SN12C; read-out: Log TGI (converted)) of the same compound?
Answer: The TGI was 4.79 µM.

Question: What about the GI50 (UO-31) of the same compound?
Answer: The GI50 was 6.61 µM.

Question: And the LC50 (UO-31)?
Answer: Its LC50 is 45.7 µM.

Question: And the TGI (UO-31; read-out: Log TGI (converted))?
Answer: The TGI was 19.5 µM.

Question: What about the GI50 (PC-3) of the same compound?
Answer: Its GI50 is 6.31 µM.

Question: And the LC50 (PC-3)?
Answer: The LC50 was 46.8 µM.

Question: And the TGI (PC-3; read-out: Log TGI (converted))?
Answer: The TGI was 20 µM.

Question: And the GI50 (MCF7)?
Answer: Its GI50 is 3.31 µM.

Question: And the LC50 (MCF7)?
Answer: Its LC50 is 100 µM.

Question: What about the TGI (MCF7; read-out: Log TGI (converted)) of the same compound?
Answer: The TGI was 10 µM.

Question: And the GI50 (NCI/ADR-RES)?
Answer: The GI50 was 6.76 µM.

Question: What about the LC50 (concentration killing 50% of cells) (NCI/ADR-RES) of the same compound?
Answer: Its LC50 (concentration killing 50% of cells) is 100 µM.

Question: What about the TGI (NCI/ADR-RES; read-out: Log TGI (converted)) of the same compound?
Answer: Its TGI is 67.6 µM.

Question: And the GI50 (Hs-578T)?
Answer: The GI50 was 5.89 µM.

Question: What about the LC50 (Hs-578T) of the same compound?
Answer: The LC50 was 100 µM.

Question: What about the TGI (Hs-578T; read-out: Log TGI (converted)) of the same compound?
Answer: The TGI was 69.2 µM.

Question: And the GI50 (MDA-MB-435)?
Answer: Its GI50 is 2.24 µM.

Question: And the LC50 (MDA-MB-435)?
Answer: The LC50 was 15.8 µM.

Question: What about the TGI (MDA-MB-435; read-out: Log TGI (converted)) of the same compound?
Answer: Its TGI is 5.13 µM.

Question: And the GI50 (BT-549)?
Answer: The GI50 was 3.09 µM.

Question: And the LC50 (BT-549)?
Answer: Its LC50 is 34.7 µM.

Question: What about the TGI (BT-549; read-out: Log TGI (converted)) of the same compound?
Answer: The TGI was 11.2 µM.

Question: What about the GI50 (T47D) of the same compound?
Answer: Its GI50 is 3.63 µM.

Question: And the LC50 (T47D)?
Answer: The LC50 was 91.2 µM.

Question: And the TGI (T47D; read-out: Log TGI (converted))?
Answer: The TGI was 12.9 µM.

Question: And the GI50 (HL-60)?
Answer: Its GI50 is 3.89 µM.

Question: And the LC50 (HL-60)?
Answer: The LC50 was 79.4 µM.

Question: What about the TGI (HL-60; read-out: Log TGI (converted)) of the same compound?
Answer: Its TGI is 11.2 µM.

Question: What about the IC50 [1] of the same compound?
Answer: The IC50 was 7.3 µM.

Question: What about the IC50 [2] of the same compound?
Answer: The IC50 was 3.9 µM.
